Bioassay records as filed in PubChem BioAssay.
MC4R antag cAMP = antagonists of human melanocortin 4 receptor (MC4R). MC4R-expressing cells, MTII-stimulated cAMP, LANCE TR-FRET. inhibition, % at 6.5 µM. 360,000 tested, 0.48% active. P32245. AID 540295;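 active = inhibition above its plate's cutoff, the mean of tested wells on that plate plus 3 SD, cut at about 29% in these data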;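 also: 0% = Melanotan II alone and 100% = Melanotan II plus saturating MCL0020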
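System – human MC4R-expressing U2OS cells · Also added – Melanotan II · Dosing – one concentration, 6.5 µM nominal · Timing – 30-min compound, 1-h challenge, 1-h detection, room temperature · Measured by – Eu-cAMP/anti-cAMP TR-FRET, emission 671 nm · Replicates – singlicate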
TLR9-MyD88 inh = inhibitors of human TLR9-MyD88 binding; Q9NR96+Q99836; CHO BLA complementation TLR9-MyD88, CCF4 FRET ratio; inhibition, % at 4.98 µM; 340,000 tested, 0.21% active;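 active = inhibition above the mean over all tested compounds plus 3 SD, cut at about 21% in these data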;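 also: 0% = DMSO only wells and 100% = clavulanate BLA inhibitor control wells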
MC4R ag barr = human MC4R agonism via beta-arrestin; P32245; U2OS MC4R beta-arrestin complementation, luminescence; percent of melanotan II response, DMSO zero; activation, % at 8.9 µM; 360,000 tested, 0.98% active;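 active = activation above a per-plate cutoff, the mean activation of sample wells on that plate plus 3 SD, cut at about 8% in these data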
TLR4-MyD88 BLA = blocks binding of human TLR4 to MyD88; AID 861; HeLa CL3-4 TLR4/MyD88 BLA complementation, FRET ratio; O00206+Q99836; inhibition, % at 8.4 µM; 200,000 tested, 0.18% active; in the data active = inhibition above about 25%;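 also: 0% = vehicle and 100% = reference inhibitor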
Target sequence (O00206 whole entry, looked up): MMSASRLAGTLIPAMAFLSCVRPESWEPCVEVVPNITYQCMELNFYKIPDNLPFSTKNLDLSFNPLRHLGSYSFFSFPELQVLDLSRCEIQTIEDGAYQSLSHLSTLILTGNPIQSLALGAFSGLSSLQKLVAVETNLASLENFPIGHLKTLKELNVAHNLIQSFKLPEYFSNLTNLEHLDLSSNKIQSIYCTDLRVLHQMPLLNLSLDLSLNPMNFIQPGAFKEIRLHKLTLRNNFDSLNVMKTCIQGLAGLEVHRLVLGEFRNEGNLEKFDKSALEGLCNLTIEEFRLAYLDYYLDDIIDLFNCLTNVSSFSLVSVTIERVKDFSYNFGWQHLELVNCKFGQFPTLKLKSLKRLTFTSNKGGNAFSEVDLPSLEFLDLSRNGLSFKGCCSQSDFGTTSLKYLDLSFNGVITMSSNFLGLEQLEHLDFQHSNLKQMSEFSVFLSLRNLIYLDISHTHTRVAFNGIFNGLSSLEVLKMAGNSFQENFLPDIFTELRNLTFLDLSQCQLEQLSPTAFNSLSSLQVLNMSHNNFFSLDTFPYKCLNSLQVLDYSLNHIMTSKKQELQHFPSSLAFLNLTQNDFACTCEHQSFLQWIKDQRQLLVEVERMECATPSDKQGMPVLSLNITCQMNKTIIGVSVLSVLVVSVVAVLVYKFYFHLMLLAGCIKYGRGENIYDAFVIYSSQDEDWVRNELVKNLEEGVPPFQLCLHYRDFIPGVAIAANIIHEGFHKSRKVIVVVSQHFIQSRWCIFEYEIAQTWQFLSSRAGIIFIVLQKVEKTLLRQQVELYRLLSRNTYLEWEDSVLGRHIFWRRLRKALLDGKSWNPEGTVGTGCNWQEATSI
Target sequence (Q99836 whole entry, looked up): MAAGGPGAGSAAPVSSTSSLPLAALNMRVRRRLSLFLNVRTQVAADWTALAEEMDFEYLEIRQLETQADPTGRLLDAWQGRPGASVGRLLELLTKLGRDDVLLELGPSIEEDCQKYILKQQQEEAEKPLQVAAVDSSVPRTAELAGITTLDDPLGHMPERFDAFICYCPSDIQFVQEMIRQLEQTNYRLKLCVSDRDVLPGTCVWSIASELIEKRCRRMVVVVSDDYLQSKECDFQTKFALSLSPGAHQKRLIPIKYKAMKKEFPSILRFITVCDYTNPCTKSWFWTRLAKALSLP
NOD2 RIPK2 PPI = inhibitors of human NOD2-RIPK2 interaction; inhibition, % at 4.98 µM; CHO BLA complementation NOD2-RIPK2, CCF4 ratio; 360,000 tested, 0.38% active; O43353; in the data active = inhibition above about 21%;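 also: 0% = vehicle only and 100% = reference blocker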
NTR1 ag = agonists of human neurotensin receptor NTR1 | P30989 | NTR1-U2OS beta-arrestin-GFP spot imaging, agonist mode | activation, % at 20 µM | 330,000 tested, 0.17% active | AID 493036;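 active = activation at or above 40% of the spot to cytoplasm intensity ratio, with at least 20 cells analyzed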;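 also: 0% = DMSO without peptide and 100% = 100 nM NTR1 peptide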
cAMP nonselect = nonselective cAMP signaling inhibitor, MC4R antagonist counter-screen. AID 602193. 1,600 tested, 26% active. inhibition, % at 6.5 µM. parental U2OS, forskolin cAMP, LANCE TR-FRET. shares compounds with MC4R antag cAMP;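 active = mean inhibition over triplicates above the low-control well mean plus 3 SD, set per campaign, cut at about 13% in these data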;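 also: signal is single emission at 671 nm which falls as cellular cAMP rises; 0% = forskolin-stimulated wells and 100% = buffer without forskolin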
MC4R antag conf = human MC4R cAMP antagonism confirmation | 1,600 tested, 27% active | inhibition, % at 6.5 µM | MC4R-expressing cells, MTII-stimulated cAMP, TR-FRET | AID 602195 | shares compounds with MC4R antag cAMP; in the data active = inhibition above about 29%;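 also: 0% = agonist stimulated wells alone and 100% = agonist stimulated wells plus saturating reference antagonist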
Active calls of the source: *; . = no result shown. Compounds with a hit are over-represented: about 1.9% of the library has one in this group of screens.

SMILES	MC4R antag cAMP	TLR9-MyD88 inh	MC4R ag barr	TLR4-MyD88 BLA	NOD2 RIPK2 PPI	NTR1 ag	cAMP nonselect	MC4R antag conf
O=C(c1cc(C2CCCCN2S(=O)(=O)Cc2ccccc2)on1)N1CCOCC1 (stereo not drawn)	11.7	.	-2.1	.	-13.8	.	.	.
COc1ccc(CCNC(=O)COc2ccc(S(=O)(=O)N3CCOCC3)cc2C)cc1	-1.3	-6.5	0.4	.	-9.3	-0.6	.	.
COc1cc([N+](=O)[O-])cc(/C=N/NC(=O)Cn2nccc2C)c1O	28.8*	-1.0	-2.0	.	5.0	-0.4	-6.2	-13.6
N/C(CC(=O)Nc1ccc(F)c(Cl)c1)=N\OC(=O)c1cccs1	35.6*	-3.3	0.0	.	-6.7	4.7	-3.6	4.1
Cn1c(/C(C#N)=C(\O)CN2CCN(Cc3ccccc3)CC2)nc2ccccc21	6.7	-0.9	0.4	12.6	-15.2	1.5	.	.
O=C(CCC1CCCC1)Nc1cccc(Cc2ccncc2)c1	33.4*	.	0.6	1.3	-5.7	0.5	-2.8	-14.0
CCCS(=O)(=O)NC(=O)C1(C)CCCN(C(=O)c2ccc(OC)cc2)C1 (stereo not drawn)	9.1	.	-2.0	.	-6.1	.	.	.
NS(=O)(=O)c1ccc(OC(=O)CNC(=O)OCc2ccccc2)cc1	0.7	-9.3	-3.0	.	-8.4	0.3	.	.
Cc1cc(NC(=O)COC(=O)CNS(=O)(=O)c2ccc(C)c(C)c2)no1	47.2*	2.5	-1.9	4.0	-9.4	0.3	14.3*	29.8*
O=C(Oc1ccccc1C(=O)Nc1ccccc1)c1ccc(Br)c([N+](=O)[O-])c1	35.8*	-1.2	-1.0	-1.1	5.3	2.3	11.8	18.2
CN(Cc1ccccc1)c1nc(N)nc(Cl)c1C=O	33.7*	-7.2	-1.4	9.2	4.3	7.7	17.5*	7.9
NC(=O)c1cccc2ccccc12	31.8*	-6.1	-1.4	.	-5.3	0.1	2.0	-7.5
CN(C)c1cc[n+](/C(C(=S)Nc2ccc(SC(F)F)cc2)=C(/[O-])c2ccccc2)cc1	10.5	-2.1	-1.8	9.3	-3.4	3.0	.	.
COc1cc(CNCc2ccccn2)ccc1OCc1ccc(Cl)c(Cl)c1	-2.0	-2.1	3.2	-0.5	1.8	0.0	.	.
COc1ccc(N2CCN(C(=O)c3ccc(COc4ccc5c(C)cc(=O)oc5c4)cc3)CC2)cc1	31.1*	-0.1	-2.5	-7.7	-1.1	-1.1	-4.6	-5.2
CC(Sc1ccc(Cl)cc1)C(=O)Nc1ccccc1-c1ccccc1 (stereo not drawn)	8.0	-14.0	0.6	-4.0	10.8	.	.	.
CCOC(=O)/C=C/C(=O)Nc1ccc(Oc2ccccc2)cc1	45.7*	4.6	-0.6	1.2	6.0	1.7	28.4*	53.1*
Cc1cccc(S(=O)C(c2ccccc2)c2ccccc2)c1 (stereo not drawn)	6.1	3.6	-1.0	.	-4.3	.	.	.
OCCSc1nc2ccccc2n1CCOc1ccccc1	-5.7	-4.8	-1.2	-7.6	-2.6	-0.7	.	.
CCOc1ccccc1NC(=O)c1cc(C(=O)c2cc(OC)ccc2O)coc1=N	32.7*	-5.0	-2.5	5.9	-11.8	-0.8	3.7	5.0
Cc1cc2nc(CS)[nH]c2cc1C	17.8	-14.6	0.5	.	13.2	0.8	.	.
O=C(O)C1CC(c2ccccc2)=Nc2ccccc2S1 (stereo not drawn)	-2.1	-0.8	0.1	.	-5.8	2.9	.	.
O=S(=O)(NC1=NCCC1)c1ccc(F)cc1F	29.1*	6.9	-2.7	-12.5	-7.2	1.1	5.3	12.6
O=C1NC[C@H](c2ccccc2)OC(=O)[C@@H](Cc2ccc(F)cc2)C/C=C\C[C@H]1CC(=O)N(CCO)Cc1ccccc1	45.5*	-4.1	-1.1	.	5.3	9.7	2.1	22.1
CCOc1ccccc1NC(=O)COC(=O)CNS(=O)(=O)c1ccc(C)cc1	30.9*	-4.2	0.5	-5.3	8.9	0.6	17.2*	35.3*
SMILES	MC4R antag cAMP	TLR9-MyD88 inh	MC4R ag barr	TLR4-MyD88 BLA	NOD2 RIPK2 PPI	NTR1 ag	cAMP nonselect	MC4R antag conf
CCOC(=O)C1CCCN(C(=O)Cn2sc3nc(C)cc(C)c3c2=O)C1 (stereo not drawn)	41.7*	8.7	-1.2	10.0	18.1	-1.4	10.8	30.1*
COCCNC(=O)c1cc2cc3ccc(OC)cc3nc2o1	11.1	3.7	-0.3	.	-7.1	-0.4	.	.
Cn1c(N)c(C(=O)COC(=O)CC(NC(N)=O)c2ccc(Cl)cc2)c(=O)n(C)c1=O (stereo not drawn)	5.4	1.2	-0.4	.	3.5	0.1	.	.
O=C(Nc1ccccc1)OC1CCC2CC1CCC2OC(=O)Nc1ccccc1 (stereo not drawn)	32.2*	-12.8	1.1	-14.9	7.9	6.5	2.2	32.5*
CN(NS(=O)(=O)c1ccc(Br)cc1)c1nc(C(F)(F)F)nc2ccccc12	31.6*	2.1	0.2	-10.5	-3.9	3.0	1.4	-1.5
CCOC(=O)[C@]12CCCC=C1N(CCc1ccc(OC)c(OC)c1)C(=O)[C@H](CC(=O)NCC13CC4CC(CC(C4)C1)C3)C2	.	.	.	.	-1.5	.	.	.
CCC[C@@H](CN1CCC[C@H]1CN1C(N)=NC[C@H]1CC(C)C)N1C[C@@H](Cc2ccccc2)N(CCc2ccc(Cl)c(Cl)c2)C1=N	29.3*	-0.4	1.7	.	-5.2	-2.4	-1.9	38.5*
Brc1ccsc1-c1csc(-c2ccncc2)n1	33.8*	2.8	0.8	.	6.1	2.8	4.3	-10.4
CC(=O)Nc1sc2c(c1C(c1ccc(F)cc1)N1CCOCC1)CCCC2 (stereo not drawn)	29.5*	-7.0	2.1	-9.9	5.9	2.6	2.2	5.7
COc1ccc(OC)c(S(=O)(=O)Nc2cccc(F)c2)c1	-1.4	1.9	0.6	-9.0	14.2	0.9	.	.
CN(C)C(=O)c1cccc(-c2cnc3c(NC=O)cc(-c4cccc(C(F)(F)F)c4)cn23)c1	-16.0	.	6.0	.	1.4	.	.	.
O=C(Nc1ccc(F)cc1)c1cc(-c2ccccn2)nc2c(Cl)cccc12	30.4*	-6.3	0.9	.	-5.3	8.4	35.2*	41.7*
CC1CC(C)CN(C(=O)Nc2ccc(Br)cc2)C1 (stereo not drawn)	30.3*	6.0	2.0	7.6	-4.3	-0.9	-3.3	-7.7
CCOc1ccc(OCC)c(NC(=O)CN2CCN(CC(=O)NC(C)C)CC2)c1	2.2	9.3	-0.9	.	-4.9	0.6	.	.
Cc1ccc(Cn2c(SCC(=O)N3CC(=O)Nc4ccccc43)nc3ccccc3c2=O)cc1	29.2*	8.9	-0.5	10.8	2.2	3.8	-0.6	-4.7
CCOc1cc(N2CCOCC2)c(OCC)cc1NC(=O)COc1ncnc2ccccc12	4.3	-6.2	-2.7	7.3	-14.3	-0.1	.	.
